From ChEMBL document CHEMBL2177011, “Discovery, synthesis, and biological evaluation of orally active pyrrolidone derivatives as novel inhibitors of p53-MDM2 protein-protein interaction” (J Med Chem, 2012)

Experiments:
[1] = target: Tumour suppressor p53/oncoprotein Mdm2 (Homo sapiens, UniProt Q00987); test: (§1) Inhibition of p53-MDM2 interaction after 1 hr by fluorescence polarization assay; type: protein assay
[2] = target: Tumour suppressor p53/oncoprotein Mdm2 (Homo sapiens, UniProt P04637+Q00987); test: as §1; type: protein assay
Tumour suppressor p53/oncoprotein Mdm2 (Homo sapiens, UniProt P04637+Q00987), sequence (P04637 whole entry): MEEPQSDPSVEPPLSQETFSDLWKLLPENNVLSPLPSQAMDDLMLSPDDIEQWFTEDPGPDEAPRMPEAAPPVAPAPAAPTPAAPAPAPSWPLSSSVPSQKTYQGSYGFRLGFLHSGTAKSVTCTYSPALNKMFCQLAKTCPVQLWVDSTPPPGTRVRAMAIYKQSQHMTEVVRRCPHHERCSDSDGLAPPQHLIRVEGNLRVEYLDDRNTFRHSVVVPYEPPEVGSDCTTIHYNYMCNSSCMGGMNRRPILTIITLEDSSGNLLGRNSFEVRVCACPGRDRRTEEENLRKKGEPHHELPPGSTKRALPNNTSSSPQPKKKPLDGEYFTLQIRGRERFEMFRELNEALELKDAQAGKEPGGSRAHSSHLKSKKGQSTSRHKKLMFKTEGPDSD
Tumour suppressor p53/oncoprotein Mdm2 (Homo sapiens, UniProt P04637+Q00987), sequence (Q00987 whole entry): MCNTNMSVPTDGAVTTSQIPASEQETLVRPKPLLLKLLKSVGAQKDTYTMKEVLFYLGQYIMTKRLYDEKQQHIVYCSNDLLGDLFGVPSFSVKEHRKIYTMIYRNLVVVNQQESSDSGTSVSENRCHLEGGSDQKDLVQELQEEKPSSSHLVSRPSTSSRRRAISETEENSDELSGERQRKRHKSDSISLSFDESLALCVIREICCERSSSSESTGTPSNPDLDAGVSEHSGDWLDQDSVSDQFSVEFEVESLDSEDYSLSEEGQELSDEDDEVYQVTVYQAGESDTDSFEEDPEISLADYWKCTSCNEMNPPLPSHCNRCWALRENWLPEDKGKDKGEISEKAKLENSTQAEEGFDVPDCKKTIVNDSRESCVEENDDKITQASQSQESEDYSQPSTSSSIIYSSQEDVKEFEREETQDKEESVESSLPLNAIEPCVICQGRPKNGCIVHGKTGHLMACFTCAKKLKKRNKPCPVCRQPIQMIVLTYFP

SAOS-2 = test: Antiproliferative activity against p53 deficient human Saos2 cells after 72 hrs by MTT assay; type: functional, cell-based; conditions: SAOS-2, 72 h
Outline: (§2)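 Cells seeded at 5−6 × 10⁴ per well and cultured 24 h, then exposed in triplicate wells to a range of compound concentrations for 72 h, with 0.1% DMSO as control. MTT (5 mg/mL solution) was added for 4 h at 37 °C, formazan dissolved in DMSO, absorbance read at 570 nm. Drug-free wells served as blanks; IC50 calculated.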

NCI-H1299 = test: Antiproliferative activity against p53 deficient human NCI-H1299 cells after 72 hrs by MTT assay; type: functional, cell-based; conditions: NCI-H1299, 72 h; outline: as §2
U2OS = test: Antiproliferative activity against human U2OS cells expressing wild type p53 after 72 hrs by MTT assay; type: functional, cell-based; outline: as §2
[3] = target: Tumour suppressor protein p53/Mdm4 (Homo sapiens, UniProt O15151); test: (§3) Inhibition of p53-MDMX interaction after 1 hr by fluorescence polarization assay; type: protein assay
Tumour suppressor protein p53/Mdm4 (Homo sapiens, UniProt O15151), sequence (P04637 whole entry): as the sequence (P04637 whole entry) above
Tumour suppressor protein p53/Mdm4 (Homo sapiens, UniProt O15151), sequence (O15151 whole entry): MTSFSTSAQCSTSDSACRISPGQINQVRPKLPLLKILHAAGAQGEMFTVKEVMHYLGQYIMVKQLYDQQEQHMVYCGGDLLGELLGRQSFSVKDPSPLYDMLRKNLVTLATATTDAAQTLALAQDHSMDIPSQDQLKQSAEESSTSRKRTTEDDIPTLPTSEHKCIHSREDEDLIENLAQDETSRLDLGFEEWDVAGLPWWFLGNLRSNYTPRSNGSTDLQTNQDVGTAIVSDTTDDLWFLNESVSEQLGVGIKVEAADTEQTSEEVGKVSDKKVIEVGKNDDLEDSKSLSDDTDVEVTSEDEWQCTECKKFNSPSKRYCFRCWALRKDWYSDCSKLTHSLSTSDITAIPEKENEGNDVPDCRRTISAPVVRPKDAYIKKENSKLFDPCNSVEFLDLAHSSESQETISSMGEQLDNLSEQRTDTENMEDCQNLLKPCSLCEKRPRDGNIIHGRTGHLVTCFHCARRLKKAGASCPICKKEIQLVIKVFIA

A549 [4] = test: Antiproliferative activity against human A549 cells expressing wild type p53 after 72 hrs by MTT assay; type: functional, cell-based; outline: as §2
[5] = target: Tumour suppressor protein p53/Mdm4 (Homo sapiens, UniProt P04637+O15151); test: as §3; type: protein assay
Tumour suppressor protein p53/Mdm4 (Homo sapiens, UniProt P04637+O15151), sequence (P04637 whole entry): as the sequence (P04637 whole entry) above
Tumour suppressor protein p53/Mdm4 (Homo sapiens, UniProt P04637+O15151), sequence (O15151 whole entry): as the sequence (O15151 whole entry) above

A549 [6] = test: Antitumor activity against human A549 cells expressing wild type p53 xenografted in nude BALB/C mouse assessed as inhibition of tumor growth at 200 mg/kg, po qd for 14 days; type: functional; conditions: A549, 336 h, read-out: TGI
Outline: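 Male BALB/C nude mice (18−20 g) had A549 cells implanted subcutaneously in the right axilla. Dosing started on day 13, when tumors reached 100−300 mm³. Mice were randomized (6 per treatment group, 10 controls) and dosed by gavage once daily for 14 days. Caliper tumor volume (TV = 1/2 × a × b²) was taken every 4 days; relative tumor volume was used. Mice were sacrificed on day 29 or 33.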

Mus musculus = test: Toxicity in nude BALB/C mouse assessed as mortality at 200 mg/kg, po qd for 14 days; type: organism-based; design: dose 200 mg/kg, route oral; conditions: in vivo, 336 h
Outline: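 Male BALB/C nude mice (18−20 g) carried subcutaneous A549 implants in the right axilla. Dosing began once tumors reached 100−300 mm³, 13 days after implantation. Animals were randomized into groups of 6 per treatment and 10 controls, then given 200 mg/kg by gavage once daily for 14 consecutive days. Body weight was recorded every 4 days. Mice were sacrificed on day 29 or 33.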

[7] = Homo sapiens, U2OS, 72 h, read-out: IC50
[8] = Homo sapiens, A549, 72 h, read-out: IC50

Tumour suppressor p53/oncoprotein Mdm2 (Homo sapiens, UniProt Q00987), sequence (P04637 whole entry): as the sequence (P04637 whole entry) above
Tumour suppressor p53/oncoprotein Mdm2 (Homo sapiens, UniProt Q00987), sequence (Q00987 whole entry): as the sequence (Q00987 whole entry) above

SMILES | Ki [1] | IC50 (SAOS-2) | IC50 (NCI-H1299) | IC50 (U2OS; [7]) | IC50 (A549 [4]; [8]) | further results
O=C(C1=C(O)C(=O)N(CCCn2ccnc2)C1c1ccc(Br)cc1)c1ccc([N+](=O)[O-])cc1 (stereo not drawn) | 2.54 µM |  |  |  |  | 
O=C(C1=C(O)C(=O)N(CCc2ccccc2)C1c1ccc(Br)cc1)c1cccs1 (stereo not drawn) | 12 µM |  |  |  |  | 
O=C(C1=C(O)C(=O)N(CCCn2ccnc2)C1c1ccccn1)c1ccccc1 (stereo not drawn) |  |  |  |  |  | Ki [2]: Not Active
O=C(C1=C(OC2CCCCC2)C(=O)N(CCCn2ccnc2)C1c1ccc(Br)cc1)c1ccccc1 (stereo not drawn) | 0.49 µM | 29.7 µM | 19.9 µM | 22.4 µM | 31.2 µM | Ki [3]: 17.9 µM
Cc1cc(C)cc(C2C(C(=O)c3ccccc3)=C(O)C(=O)N2CCCn2ccnc2)c1 (stereo not drawn) | 0.91 µM |  |  |  |  | 
O=C(C1=C(NCc2ccccc2)C(=O)N(CCCn2ccnc2)C1c1ccc(Br)cc1)c1ccccc1 (stereo not drawn) | 0.47 µM | 31.6 µM | 25.3 µM | 32.5 µM | 52.8 µM | 
O=C(C1=C(O)C(=O)N(CCCn2ccnc2)C1c1ccccc1Br)c1ccccc1 (stereo not drawn) | 0.43 µM |  |  |  |  | 
COc1ccc(C(=O)C2=C(O)C(=O)N(c3nccs3)C2c2ccc(C)cc2)cc1 (stereo not drawn) | 2.5 µM |  |  |  |  | 
O=C(C1=C(Nc2ccccc2)C(=O)N(CCCn2ccnc2)C1c1ccc(Br)cc1)c1ccccc1 (stereo not drawn) | 0.14 µM | 24.4 µM | 21.2 µM | 25.7 µM | 24.1 µM | 
CCCCOC1=C(C(=O)c2ccccc2)C(c2ccc(Br)cc2)N(CCCn2ccnc2)C1=O (stereo not drawn) | 0.47 µM | 11.6 µM | 17.1 µM | 32.4 µM | 18.5 µM | Ki [5]: Not Active
CCCOC1=C(C(=O)c2ccccc2)C(c2ccc(Br)cc2)N(CCCn2ccnc2)C1=O (stereo not drawn) | 6.97 µM |  |  |  |  | Ki [3]: 9.32 µM
O=C(C1=C(O)C(=O)N(CCCn2ccnc2)C1c1ccc(Cl)cc1Cl)c1ccccc1 (stereo not drawn) | 39.4 µM |  |  |  |  | 
COCCOC1=C(C(=O)c2ccccc2)C(c2ccc(Br)cc2)N(CCCn2ccnc2)C1=O (stereo not drawn) | 1.34 µM |  |  |  |  | Ki [3]: 2.11 µM
C[C@@H](NC1=C(C(=O)c2ccccc2)[C@H](c2ccc(Br)cc2)N(CCCn2ccnc2)C1=O)c1ccccc1 |  | 13.2 µM | 17 µM | 30.8 µM | 15.7 µM | 
NC1=C(C(=O)c2ccccc2)C(c2ccc(Br)cc2)N(CCCn2ccnc2)C1=O (stereo not drawn) | 0.048 µM | 107 µM | 168 µM | 149 µM |  | Ki [5]: Not Active; IC50 (A549 [4]; a549): Not Active
Cc1ccc(C2C(C(=O)c3ccccc3)=C(O)C(=O)N2CCCn2ccnc2)c(C)c1 (stereo not drawn) | 10.7 µM |  |  |  |  | 
Cc1ccc(NC2=C(C(=O)c3ccccc3)C(c3ccc(Br)cc3)N(CCCn3ccnc3)C2=O)cc1 (stereo not drawn) | 0.14 µM | 31.9 µM | 25.8 µM | 24.1 µM | 29.4 µM | 
O=C(C1=C(Nc2ccc(F)cc2)C(=O)N(CCCn2ccnc2)C1c1ccc(Br)cc1)c1ccccc1 (stereo not drawn) | 0.43 µM | 32.7 µM | 25.4 µM | 30 µM | 27.4 µM | 
O=C(C1=C(O)C(=O)N(CCCn2ccnc2)C1c1ccc(Cl)nc1)c1ccccc1 (stereo not drawn) |  |  |  |  |  | Ki [2]: Not Active
O=C(C1=C(O)C(=O)N(CCCn2ccnc2)C1c1ccc(Cl)cc1)c1ccccc1 (stereo not drawn) | 23.3 µM |  |  |  |  | 

SMILES | Ki [1] | IC50 (SAOS-2) | IC50 (NCI-H1299) | IC50 (U2OS; [7]) | IC50 (A549 [4]; [8]) | further results
O=C(C1=C(O)C(=O)N(CCCn2ccnc2)C1c1ccc(Br)cc1)c1ccccc1[N+](=O)[O-] (stereo not drawn) | 15.3 µM |  |  |  |  | 
CCOc1ccc(NC2=C(C(=O)c3ccccc3)C(c3ccc(Br)cc3)N(CCCn3ccnc3)C2=O)cc1 (stereo not drawn) | 0.35 µM | 30.9 µM | 19.9 µM | 26.2 µM | 20.2 µM | 
O=C(C1=C(O)C(=O)N(CCCn2ccnc2)C1c1ccc(Br)cc1)c1ccc(F)cc1 (stereo not drawn) | 1.46 µM |  |  |  |  | 
O=C(CSc1nnc(-c2ccc(O)cc2)n1-c1ccccc1)Nc1ccccc1 | 86 µM |  |  |  |  | 
O=C(C1=C(O)C(=O)N(CCCn2ccnc2)C1c1ccc(Cl)cc1)c1ccc2c(c1)OCCO2 (stereo not drawn) | 1.37 µM |  |  |  |  | 
O=C(C1=C(O)C(=O)N(CCCn2ccnc2)C1c1ccc(Br)cc1)c1ccc(Br)cc1 (stereo not drawn) | 24.9 µM |  |  |  |  | 
O=C(C1=C(O)C(=O)N(CCCn2ccnc2)C1c1ccc(Br)cc1)c1ccc(Cl)cc1 (stereo not drawn) | 0.91 µM |  |  |  |  | 
O=C(C1=C(Nc2ccc(OC(F)(F)F)cc2)C(=O)N(CCCn2ccnc2)C1c1ccc(Br)cc1)c1ccccc1 (stereo not drawn) | 0.12 µM | 17.9 µM | 11.5 µM | 11.5 µM | 20.8 µM | 
CC(C)OC1=C(C(=O)c2ccccc2)C(c2ccc(Br)cc2)N(CCCn2ccnc2)C1=O (stereo not drawn) |  | 23 µM | 18.9 µM | 24.8 µM | 8.72 µM | inhibition in vivo at 200 mg/kg (A549 [6]): 40%; Activity (Mus musculus): Non-toxic
O=C(C1=C(O)C(=O)N(CCCn2ccnc2)C1c1ccsc1)c1ccccc1 (stereo not drawn) |  |  |  |  |  | Ki [2]: Not Active
O=c1c2cnn(-c3ccccc3)c2nc(Cc2ccccc2)n1Cc1ccccc1 | 2.13 µM |  |  |  |  | 
O=C(C1=C(O)C(=O)N(CCCn2ccnc2)C1c1ccccc1O)c1ccccc1 (stereo not drawn) |  |  |  |  |  | Ki [2]: Not Active
O=C(C1=C(O)C(=O)N(CCCn2ccnc2)C1c1ccco1)c1ccccc1 (stereo not drawn) |  |  |  |  |  | Ki [2]: Not Active
O=C(C1=C(O)C(=O)N(CCCn2ccnc2)C1c1ccc(Br)cc1)c1ccccc1Cl (stereo not drawn) |  |  |  |  |  | Ki [2]: Not Active
O=C(C1=C(O)C(=O)N(CCCn2ccnc2)C1c1ccc(Br)cc1)c1ccc(I)cc1 (stereo not drawn) | 3.59 µM |  |  |  |  | 
O=C(C1=C(O)C(=O)N(CCCn2ccnc2)C1c1cccc([N+](=O)[O-])c1)c1ccccc1 (stereo not drawn) | 0.83 µM |  |  |  |  | 
CCCCCOC1=C(C(=O)c2ccccc2)C(c2ccc(Br)cc2)N(CCCn2ccnc2)C1=O (stereo not drawn) | 0.34 µM | 9.99 µM | 10.3 µM | 9.14 µM | 7.29 µM | Ki [5]: Not Active
O=C(C1=C(O)C(=O)N(CCCn2ccnc2)C1c1cccc(O)c1)c1ccccc1 (stereo not drawn) |  |  |  |  |  | Ki [2]: Not Active
O=C(C1=C(O)C(=O)N(CCCn2ccnc2)C1c1ccc(F)cc1)c1ccccc1 (stereo not drawn) | 0.88 µM |  |  |  |  | 
O=C(C1=C(Nc2cccc(Br)c2)C(=O)N(CCCn2ccnc2)C1c1ccc(Br)cc1)c1ccccc1 (stereo not drawn) | 0.15 µM | 9.09 µM | 11.5 µM | 11.9 µM | 15.8 µM | 

SMILES | Ki [1] | IC50 (SAOS-2) | IC50 (NCI-H1299) | IC50 (U2OS; [7]) | IC50 (A549 [4]; [8]) | further results
O=C(C1=C(O)C(=O)N(CCCn2ccnc2)C1c1ccc2ccccc2c1)c1ccccc1 (stereo not drawn) |  |  |  |  |  | Ki [2]: Not Active
CC(C)(C)c1ccc(C2C(C(=O)c3ccccc3)=C(O)C(=O)N2CCCn2ccnc2)cc1 (stereo not drawn) | 10.9 µM |  |  |  |  | 
O=C(C1=C(Nc2ccc(I)cc2)C(=O)N(CCCn2ccnc2)C1c1ccc(Br)cc1)c1ccccc1 (stereo not drawn) | 0.27 µM | 23.4 µM | 19.4 µM | 12 µM | 24.5 µM | 
Cc1ccc(C2C(C(=O)c3ccccc3)=C(O)C(=O)N2CCCn2ccnc2)cc1 (stereo not drawn) | 0.78 µM |  |  |  |  | 
c1ccc(CN2CCN(Cc3ccccc3)C2c2cccnc2)cc1 | 1.76 µM |  |  |  |  | 
O=C(C1=C(O)C(=O)N(CCCn2ccnc2)C1c1ccc([N+](=O)[O-])cc1)c1ccccc1 (stereo not drawn) | 0.7 µM |  |  |  |  | 
O=C(C1=C(O)C(=O)N(CCCn2ccnc2)C1c1ccc(Br)cc1)c1ccccc1 (stereo not drawn) | 0.29 µM | 31.6 µM | 20 µM |  | 73.1 µM | IC50 (U2OS; u2os): Not Active; Ki [5]: Not Active
O=C(C1=C(O)C(=O)N(Cc2cccnc2)C1c1ccc(Cl)cc1)c1ccccc1 (stereo not drawn) | 0.57 µM |  |  |  |  | 
O=C(C1=C(OCc2ccccc2)C(=O)N(CCCn2ccnc2)C1c1ccc(Br)cc1)c1ccccc1 (stereo not drawn) | 2.07 µM |  |  |  |  | Ki [5]: Not Active
O=C(C1=C(O)C(=O)N(CCCn2ccnc2)C1c1cccs1)c1ccccc1 (stereo not drawn) |  |  |  |  |  | Ki [2]: Not Active
COc1ccc(CCN2C(=O)C(O)=C(C(=O)c3cccs3)C2c2ccc(C)cc2)cc1 (stereo not drawn) | 48.8 µM |  |  |  |  | 
O=C(C1=C(Nc2ccc(Cl)cc2)C(=O)N(CCCn2ccnc2)C1c1ccc(Br)cc1)c1ccccc1 (stereo not drawn) | 0.23 µM | 24.8 µM | 25 µM | 22.8 µM | 29.9 µM | 
O=C(C1=C(O)C(=O)N(CCCn2ccnc2)C1c1ccc(C(F)(F)F)cc1)c1ccccc1 (stereo not drawn) | 0.81 µM |  |  |  |  | 
CCOC1=C(C(=O)c2ccccc2)C(c2ccc(Br)cc2)N(CCCn2ccnc2)C1=O (stereo not drawn) | 0.69 µM | 31.7 µM | 28.9 µM | 21.9 µM | 35.2 µM | Ki [3]: 38.9 µM
O=C(C1=C(Nc2ccccc2Br)C(=O)N(CCCn2ccnc2)C1c1ccc(Br)cc1)c1ccccc1 (stereo not drawn) | 0.15 µM | 19.6 µM | 15.6 µM | 16.9 µM | 20.1 µM | 
COc1ccc(C2C(C(=O)c3ccccc3)=C(O)C(=O)N2CCCn2ccnc2)cc1 (stereo not drawn) |  |  |  |  |  | Ki [2]: Not Active
O=C(C1=C(O)C(=O)N(CCCn2ccnc2)C1c1cccnc1)c1ccccc1 (stereo not drawn) |  |  |  |  |  | Ki [2]: Not Active
O=C(C1=C(Nc2ccc(Br)cc2)C(=O)N(CCCn2ccnc2)C1c1ccc(Br)cc1)c1ccccc1 (stereo not drawn) | 0.19 µM | 23.8 µM | 19.2 µM | 13 µM | 22.2 µM | 
